Shown are actives, neighbours in structure and some others; about 4.7% of the full set was active somewhere.
ADAM10 inh: inhibits human ADAM10. recombinant ADAM10, EDANS/DABCYL FRET peptide cleavage, 3 h. inhibition, % at 7 µM. 370,000 tested, 0.62% active. AID 720582;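 active = inhibition above a per-campaign cutoff equal to the mean of compounds falling between control-based bounds plus 3 SD, cut at about 20% in these data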;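 note: 0% = DMSO wells while the 100% control is not disclosed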
Target sequence (O14672 214-748 limits assumed): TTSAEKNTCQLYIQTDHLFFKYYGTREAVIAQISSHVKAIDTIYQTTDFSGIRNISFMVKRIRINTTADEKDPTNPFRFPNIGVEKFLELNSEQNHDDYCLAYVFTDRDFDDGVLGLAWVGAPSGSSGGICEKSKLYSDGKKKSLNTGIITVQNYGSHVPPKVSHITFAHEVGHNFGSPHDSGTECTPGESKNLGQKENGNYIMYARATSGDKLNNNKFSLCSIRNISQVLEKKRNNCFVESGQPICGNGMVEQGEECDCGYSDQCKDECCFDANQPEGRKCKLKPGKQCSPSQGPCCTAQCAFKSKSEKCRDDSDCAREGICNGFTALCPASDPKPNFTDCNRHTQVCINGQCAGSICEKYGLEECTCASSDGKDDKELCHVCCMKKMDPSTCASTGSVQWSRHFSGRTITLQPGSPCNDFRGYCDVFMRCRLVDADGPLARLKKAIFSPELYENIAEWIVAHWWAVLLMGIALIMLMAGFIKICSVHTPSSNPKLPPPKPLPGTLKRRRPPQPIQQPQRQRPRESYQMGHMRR
SKN-1 block: C. elegans SKN-1 inhibition. C. elegans VP596 Pgst-4::GFP/RFP ratio, acrylamide-induced, 24 h. inhibition, % at 21.8 µM. 360,000 tested, 0.49% active. AID 624304;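 active = interference check ratio from 0.5 to 1.5 plus GFP to RFP signal ratio inhibition reaching or exceeding a fixed threshold, cut at about 30% in these data, passing the limit was not always enough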
MT1-MMP act inh: inhibitors of human MT1-MMP activation | HT1080 RFP-PRO-GFP cells, GFP/RFP ratio fluorescence, overnight; percent of plate control window, DMSO zero | GFP/RFP ratio change, % at 20 µM | 360,000 tested, 0.061% active;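 active = GFP/RFP ratio change of at least 30% with cell ATP level not reduced by more than half and red fluorescence within 50% of control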
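Assay system: HT1080 RFP-PRO-GFP cells | Dosing: 20 µM single dose, 1% DMSO | Incubation: Cells overnight before dosing, compound overnight, 37 °C, 5% CO2 | Evaluation: GFP/RFP fluorescence ratio | Control set: DMSO-only wells and HT1080 RFP-L50D-GFP cell wells as references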
MPTP inh: permeability transition pore inhibition; 360,000 tested, 1.4% active; isolated mouse mitochondria, Ca2+ swelling absorbance, 30 min; inhibition, % at 10 µM; AID 602449;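 active = inhibition of 50% or more, scaled per plate between neutral and stimulator controls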;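 note: 0% = DMSO wells given calcium and 100% = 1 mM EGTA wells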
GRIN3A LBD mod: NR3A (human) ligand-binding domain modulation; 340,000 tested, 2.5% active; NR3A LBD differential scanning fluorimetry, Tm shift; 0% = protein alone, 100% = glycine-bound protein; Tm shift relative to glycine control, % at 25 µM;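 active = melting temperature shift of at least 10% of the positive control shift, at one fixed dose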
ADAM17 inh: inhibitors of human ADAM17 | P78536 | 370,000 tested, 0.83% active | inhibition, % at 6.95 µM | AID 720648 | recombinant ADAM17, EDANS/DABCYL FRET peptide cleavage;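 active = inhibition above the mean of compounds lying between control limits plus 3 SD, set per campaign, cut at about 8.5% in these data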;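 note: 0% = DMSO-only wells as the low control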
* marks the source's active call; other numbers are inactive results; i = inactive; nt = not tested or not shown.

SMILES	ADAM10 inh	SKN-1 block	MT1-MMP act inh	MPTP inh	GRIN3A LBD mod	ADAM17 inh
Cc1ccc(C2/C(=C(\O)c3c(C)nc4ccccn34)C(=O)C(=O)N2CCN(C)C)o1 (centres undefined)	-12	-5	0	1	5	-5
COCC(=O)Nc1nnc(C2CCCCC2)s1	-2	-11	4	0	0	-2
NS(=O)(=O)c1ccc(NS(=O)(=O)c2ccc(NC(=O)c3ccc(-c4ccccc4)cc3)cc2)cc1	0	7	4	2	23*	-1
COc1ccc(N2CCOCC2)c(NC(=O)c2ccc(Br)o2)c1	-10	7	-6	-1	13*	-1
COc1ccccc1NC(=S)NC(=O)c1ccc(-c2ccc(Cl)cc2)o1	7	6	8	5	-9	-2
COC(=O)C1=CO[C@@H](O[C@@H]2O[C@H](CO)[C@@H](O)[C@H](O)[C@H]2O)[C@H]2[C@@H]1C(=O)C[C@@H]2C	-1	-1	0	0	3	-3
CCCCNS(=O)(=O)c1ccc(NC(=O)C2CCCO2)cc1 (centres undefined)	-4	-1	3	-1	12*	0
Cc1[nH]n(-c2ccccc2)c(=S)c1C=Nc1ccc([N+](=O)[O-])cc1	10	13	2	2	23*	4
O=C(CCCl)Nc1nc2c(s1)CCc1ccccc1-2	4	24	-7	1	-5	2
Clc1ccc(-c2nnc(-c3ccccc3)c(N3CCSCC3)n2)cc1	-5	38*	-6	1	4	-5
COc1ccc(C(=O)Nc2cc3c4c(c2)CC(=O)N4CCC3)c(OC)c1	nt	13	-8	0	-1	nt
O=C1C(CCS(=O)c2ccccc2)C(=O)N(c2ccccc2)N1c1ccccc1 (centres undefined)	3	6	-2	-4	17*	-2
O=C(Nc1ccc2oc(=O)ccc2c1)c1ccc(-c2cccc(Cl)c2)o1	-3	-6	4	14	29*	-3
CN(c1ccccc1)S(=O)(=O)c1cccc(C(=O)OCC(=O)NCc2ccc3c(c2)OCO3)c1	9	0	4	2	13*	4
CCc1[nH]c(=O)c(C#N)c2c1CSC(C)(C)C2	nt	16	3	-1	13*	nt
O=C(Nc1ccnn1C1CCN(C(=O)c2ccccc2C(F)(F)F)CC1)C1CC1	-8	18	-4	1	-2	-5
COc1ccc(NC(=O)Nc2ccc(N3CCOCC3)c3nonc23)c(OC)c1	7	44*	24	-2	1	2
COc1ccc(C2=NOC(Cn3nc(-c4ccccc4)cc3C(=O)NCc3ccc(C)cc3)C2)cc1 (centres undefined)	1	6	0	2	2	-2
CCOC(=O)C1=C(NC#N)OC(C)=C(C)C1c1ccc(O)cc1 (centres undefined)	-24	-8	-2	-2	6	-9
O=c1cc(/C=C/c2ccccc2)oc2c1ccc1ccccc12	-88	9	-5	3	-12	-34
CCOC(=O)CC1C(=O)NCCN1c1nc2ccc(C)cn2c(=O)c1/C=C1\SC(=S)N(CC(C)C)C1=O (centres undefined)	nt	42*	-35	2	0	nt
CN(Cc1ccccc1)C(=O)c1ccc(NC(=O)Cc2cccc(NC(=O)C3CCN(C(=O)C4CCC4)CC3)c2)cc1	2	-14	-1	0	-2	4
CCOc1ccc(N2C(=O)Nc3ccc(Br)cc3C2(O)C(=O)NCCN(C)C)cc1 (centres undefined)	6	10	1	-1	1	-1
COC(=O)c1cccn(CC(=O)c2ccc(Cl)cc2Cl)c1=O	-2	-12	2	0	-1	-5
CCSc1nnc(NC(=O)CSc2nnc(CNC(=O)c3ccccc3F)o2)s1	2	6	3	-2	0	5
SMILES	ADAM10 inh	SKN-1 block	MT1-MMP act inh	MPTP inh	GRIN3A LBD mod	ADAM17 inh
O=C(Nc1ccccc1Cl)Oc1ccc(Cl)cc1Cl	5	13	-3	0	10*	1
CCOc1ccc2nc(N3C(=O)CNC3=S)sc2c1	-8	1	8	4	17*	-2
O=C(O)c1ccc(-c2noc(-c3cccc(C(F)(F)F)c3)n2)cc1	-11	5	5	0	13*	-2
Cn1c(=O)cc(C(=O)N/N=C/c2ccc(Cl)cc2)[nH]c1=O	-7	-14	-1	0	13*	-3
CCOC(=O)C(CSCC(=O)c1ccc(Cl)cc1Cl)NC(=O)OC(C)(C)C (centres undefined)	1	36*	4	-1	-1	-1
Cc1ccccc1N1CCN(C2CCCN(C(=O)c3ccc(Cl)s3)C2)CC1 (centres undefined)	-15	-5	nt	0	11*	-1
O=[N+]([O-])c1nn(-c2ccc3c(c2)OCCO3)n(O)c1=NCc1ccc(F)cc1	1	15	4	0	13*	0
CCOc1ccc(NC(=O)C2=C(C)NC(=S)NC2c2ccc(O)c(OC)c2)cc1 (centres undefined)	-4	11	7	1	13*	-3
NC(=O)N/N=C/c1ccc(-c2ccc([N+](=O)[O-])cc2)o1	-1	-12	1	1	2	-2
CCCC(C(=O)NC(C)(C)CC)N(CC1CCCO1)C(=O)CNS(=O)(=O)c1ccc(F)cc1 (centres undefined)	3	2	0	0	-1	3
CCOC(=O)c1ccc(NC(=S)N2CCCC(C(=O)N3CCCC3)C2)cc1 (centres undefined)	-2	5	-1	0	11*	-6
Cc1ccc(NC(=O)C2CCCC2)c(Br)c1	5	17	3	2	0	-8
NC(=S)N/N=C/c1ccc(-c2ccc(Cl)c(Cl)c2)o1	-77	-1	0	2	4	-25
Cc1cc(NS(=O)(=O)c2ccc(NC(=O)/C=C/c3cccc(Cl)c3)cc2)no1	8	1	7	-3	16*	3
CN(C)CCOc1ccc(C(C)(C)c2ccccc2)cc1	-10	1	-1	2	-1	-6
CCOc1ccc(C(=O)NCCCCNC(=O)c2ccc(OCC)cc2)cc1	1	-8	nt	1	15*	-5
CCc1ccc(-c2nc(SCC(=O)NC3CC3)n[nH]2)cc1	-5	14	1	-1	1	1
C=CCn1c(=NC(=O)c2sc3ccccc3c2Cl)sc2cc(S(N)(=O)=O)ccc21	nt	4	11	4	16*	nt
CCCOc1ccccc1/C=C1\SC(N)=NC1=O	-1	-7	-6	0	2	-2
CCn1c(SCC(=O)N2c3ccccc3Sc3ccccc32)nnc1-c1ccco1	-5	10	-6	0	-1	3
O=C(Nc1ccc(O)cc1)c1ccc(NC(=O)C2CCCO2)cc1 (centres undefined)	1	1	8	0	1	-1
CCCCn1c(O)c(/C=C2\C=Nc3ccccc32)c(=O)[nH]c1=O	-1	-8	-3	1	-5	1
Oc1ccc(-c2nccc(-c3ccc(Cl)cc3)n2)cc1	10	31	-2	0	57*	3

Assay outcomes (PubChem)
